Measurements from ChEMBL document CHEMBL3286113, “New potent antibacterial oxazolidinone (MRX-I) with an improved class safety profile” (J Med Chem, 2014).
Converted amounts (≈) assume the structure as drawn.

Legend:
[1] = Tmax in fasted human at 600 mg, po administered as single dose; format: ADME, organism-based; details: in vivo
Summary of the method: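 Randomized single-dose, three-period Latin-square crossover in 12 healthy volunteers (six per gender), fasting. Single oral doses of 300, 600 and 900 mg were separated by a 1-week washout. PK parameters were derived by noncompartmental analysis.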

[2] = AUC (0 to infinity) in fasted human at 600 mg, po administered as single dose; format: ADME, organism-based; set-up: dose 600 mg, route oral, time infinity; details: plasma
Summary of the method: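 Single-dose, three-period Latin-square crossover in 12 healthy volunteers (6 of each gender). Each received single oral 300, 600 and 900 mg doses under fasting conditions, with a 1-week washout between doses. PK parameters, including AUC0−inf, came from a noncompartmental model.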

[3] = Cmax in human at 900 mg, po administered as single dose at 30 mins post fat meal; format: ADME, organism-based; set-up: dose 900 mg, route oral; details: in vivo
Summary of the method: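 Crossover study in 12 subjects (six of each sex). Each got a single oral 900 mg dose either fasted or 30 min after a fat-containing meal.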

Homo sapiens = assay: Toxicity in human at 600 to 800 mg, po administered as single dose with meal on day 1 and day 15 followed by bid with meal on day 2 to day 14 measured during compound treatment; format: organism-based; details: in vivo
[4] = Tmax in human at 600 mg, po administered as single dose with meal measured on day 15; format: ADME, organism-based; details: in vivo
Summary of the method: (§1)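 Randomized, double-blind, placebo-controlled multiple-dose study in 32 healthy subjects, half male and half female. Dosing was 600 or 800 mg orally with a meal, 28 doses over 15 days. A single dose was given on days 1 and 15 for full PK, with Q12h (BID) dosing on days 2−14.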

[5] = Tmax in human at 800 mg, po administered as single dose with meal measured on day 15; format: ADME, organism-based; details: in vivo; summary of the method: as §1
Rattus norvegicus [6] = assay: Toxicity in female rat assessed as effect on neutrophil count at 20 mg/kg/day, po bid administered for 4 weeks (reference value: 22.4%); format: organism-based; set-up: route oral; details: in vivo, 672 h
Rattus norvegicus [7] = assay: Toxicity in female rat assessed as effect on WBC count at 100 mg/kg/day, po bid administered for 4 weeks (reference value: 3.66 x 10^9/L); format: organism-based; set-up: route oral; details: in vivo, 672 h
Rattus norvegicus [8] = assay: Toxicity in female rat assessed as effect on hemoglobin level at 100 mg/kg/day, po bid administered for 4 weeks (reference value: 141.8 g/L); format: organism-based; set-up: route oral; details: in vivo, 672 h
Rattus norvegicus [9] = assay: Toxicity in female rat assessed as effect on lymphocyte count at 100 mg/kg/day, po bid administered for 4 weeks (reference value: 74.8%); format: organism-based; set-up: route oral; details: in vivo, 672 h
Rattus norvegicus [10] = assay: Toxicity in female rat assessed as effect on reticulocyte count at 200 to 300 mg/kg/day, po bid administered for 4 weeks (reference value: 1.48%); format: organism-based; set-up: route oral; details: in vivo, 672 h
Cytochrome P450 2C9 = Cytochrome P450 2C9 (Homo sapiens, UniProt P11712); assay: Inhibition of CYP2C9 (unknown origin) at 1 to 200 uM; format: ADME
Chain of Cytochrome P450 2C9 (P11712 whole entry): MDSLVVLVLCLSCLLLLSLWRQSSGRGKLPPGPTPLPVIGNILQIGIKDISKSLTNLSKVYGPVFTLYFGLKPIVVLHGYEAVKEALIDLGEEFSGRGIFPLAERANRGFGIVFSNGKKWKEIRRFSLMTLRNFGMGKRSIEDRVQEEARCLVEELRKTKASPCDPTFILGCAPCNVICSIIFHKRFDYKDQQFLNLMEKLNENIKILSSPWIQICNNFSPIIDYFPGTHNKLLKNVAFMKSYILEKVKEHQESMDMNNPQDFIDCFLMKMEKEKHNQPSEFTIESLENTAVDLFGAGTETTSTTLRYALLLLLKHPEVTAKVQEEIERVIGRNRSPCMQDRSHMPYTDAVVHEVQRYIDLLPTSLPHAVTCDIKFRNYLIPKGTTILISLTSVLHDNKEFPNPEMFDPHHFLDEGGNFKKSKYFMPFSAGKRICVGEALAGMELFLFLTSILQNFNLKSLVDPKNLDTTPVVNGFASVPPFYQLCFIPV

Staphylococcus = assay: Antibacterial activity against beta-lactamase-negative Staphylococcus; format: functional
Streptococcus pneumoniae [11] = assay: Bactericidal activity against penicillin intermediate-sensitive Streptococcus pneumoniae; format: functional
Streptococcus pneumoniae [12] = assay: Bactericidal activity against penicillin-sensitive Streptococcus pneumoniae; format: functional
Staphylococcus aureus [13] = assay: Antibacterial activity against methicillin-resistant Staphylococcus aureus by agar dilution method; format: functional
Summary of the method: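 MIC determined by agar dilution across S. aureus/MRSA isolates; MIC90 is the concentration inhibiting 90% of strains tested.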

[14] = Toxicity in po dosed rat administered as bid for 4 weeks; format: organism-based; details: in vivo
Staphylococcus aureus [15] = assay: Antibacterial activity against methicillin-resistant Staphylococcus aureus isolate 0605 in mouse thigh infection model assessed as reduction of log10 CFU per thigh at 20 mg/kg, po; format: functional
[16] = Tmax in male rat at 15 mg/kg, po; format: ADME, organism-based; set-up: dose 15 mg/kg, route oral; details: in vivo
Summary of the method: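 Male and female rats received single oral doses of 5, 15 or 45 mg/kg, with 5 mg/kg iv as a reference arm. Tmax was read from the plasma concentration–time profile for each gender.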

[17] = Cmax in male rat at 15 mg/kg, po; format: ADME, organism-based; set-up: dose 15 mg/kg, route oral; details: in vivo
[18] = Half life in male rat at 5 mg/kg, iv; format: ADME, organism-based; set-up: dose 5 mg/kg, route intravenous; details: in vivo
[19] = AUC (0 to t) in male rat at 5 mg/kg, po; format: ADME, organism-based; set-up: dose 5 mg/kg, route oral; details: plasma
Summary of the method: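 Rat PK by gender, with single oral doses of 5, 15 and 45 mg/kg and an iv dose of 5 mg/kg. Tmax, Cmax, T1/2 and AUC0−t were reported per gender.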

**Q.** Which Tmax [1] does the source give for `O=C1C=CN(c2c(F)cc(N3C[C@H](CNc4ccon4)OC3=O)c(F)c2F)CC1` [CONTEZOLID] here?
**A.** 120 min

**Q.** And the AUC(0-inf) [2]?
**A.** 48300 ng·h/mL

**Q.** What about the Cmax [3] of the same compound?
**A.** 42300 ng/mL

**Q.** And the Activity (Homo sapiens)?
**A.** Non-toxic

**Q.** And the Tmax [4]?
**A.** 36 min

**Q.** And the Tmax [5]?
**A.** 34.2 min

**Q.** What about the Activity (Rattus norvegicus [6]) of the same compound?
**A.** 15.4%

**Q.** And the Activity (Rattus norvegicus [7])?
**A.** 3.14 ×10⁹ /L

**Q.** And the Activity (Rattus norvegicus [8])?
**A.** 134.8 g/L

**Q.** What about the Activity (Rattus norvegicus [9]) of the same compound?
**A.** 78.8%

**Q.** And the Activity (Rattus norvegicus [10])?
**A.** 1.26%

**Q.** And the “inhibition (INH)” value (Cytochrome P450 2C9)?
**A.** Not Active

**Q.** And the MIC50 (Staphylococcus)?
**A.** 0.5 µg/mL (≈ 1.22 µM)

**Q.** What about the MIC90 (Staphylococcus) of the same compound?
**A.** 0.5 µg/mL (≈ 1.22 µM)

**Q.** And the MIC50 (Streptococcus pneumoniae [11])?
**A.** 0.5 µg/mL (≈ 1.22 µM)

**Q.** And the MIC90 (Streptococcus pneumoniae [11])?
**A.** 0.5 µg/mL (≈ 1.22 µM)

**Q.** And the MIC50 (Streptococcus pneumoniae [12])?
**A.** 0.5 µg/mL (≈ 1.22 µM)

**Q.** What about the MIC90 (Streptococcus pneumoniae [12]) of the same compound?
**A.** 0.5 µg/mL (≈ 1.22 µM)

**Q.** What about the MIC50 (Staphylococcus aureus [13]) of the same compound?
**A.** 0.5 µg/mL (≈ 1.22 µM)

**Q.** And the MIC90 (Staphylococcus aureus [13])?
**A.** 0.5 µg/mL (≈ 1.22 µM)

**Q.** And the NOAEL at 672 h [14]?
**A.** 100 mg/kg/day

**Q.** And the deltalog10CFU (Staphylococcus aureus [15])?
**A.** 3.6

**Q.** What about the Tmax [16] of the same compound?
**A.** 60 min

**Q.** And the Cmax [17]?
**A.** 10700 ng/mL

**Q.** And the half-life [18]?
**A.** 59.4 min

**Q.** And the AUC(0-t) [19]?
**A.** 10200 ng·h/mL
